Assay results reported in PubChem BioAssay.
The source made the active and inactive calls.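 The calls were made as follows, unless noted: active = GFP response above 150% of the DMSO level; inconclusive = fewer than 70 events counted for a yeast strain; inactive = the rest.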

What was measured:
[1] = hit retest on RPL19A-GFP reporter strain – cell-based, S. cerevisiae, flow cytometry, cherry picks, mother/daughter gates, confirmation (AID 2270;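 active = GFP response below 50% of the DMSO control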); settings: 3 h, at 10 µM, stronger effect = lower value, 100 = same GFP as DMSO wells
[2] = yeast TOR pathway reporter LAP4-GFP change – cell-based, cherry picks, flow cytometry, mother/daughter gates, confirmation (AID 2271;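 active = GFP response above 150% of the DMSO control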;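 also: ratio of sample to DMSO plate mean so 100% equals DMSO level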); settings: S. cerevisiae LAP4-GFP strain, 3 h, at 10 µM, stronger effect = higher value, 100 means same as DMSO control
How it was run: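 Test system: GFP-fusion yeast strain / Amount: 0.2 OD600 cells / Buffer or medium: SC medium / Dosing: 10 µM single dose / Incubation: compound exposure 3 h at 30 °C, end-over-end rotation / Detection: HT flow cytometry, GFP fluorescence channel / Evaluation: median GFP fluorescence as percent of plate-mean DMSO wells / Control set: DMSO-only negative wells, rapamycin 400 ng/mL positive wells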

[3] = TOR pathway reporter MEP2-GFP, retest of hits – S. cerevisiae, flow cytometry GFP, cherry picks, confirmation (AID 2272;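 active = GFP response above 150% of the DMSO control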;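 also: ratio of well signal to plate DMSO mean so 100% equals DMSO level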); settings: S. cerevisiae MEP2-GFP strain, 3 h, at 10 µM, stronger effect = higher value
[4] = yeast AGP1-GFP fluorescence change, single-dose – cell-based, flow cytometry, S. cerevisiae, cherry picks, confirmation (AID 2273);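 also: median GFP channel fluorescence over the whole cell population gate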; settings: S. cerevisiae AGP1-GFP strain, 3 h, at 10 µM
[5] = TOR pathway CIT2 reporter hit retest – S. cerevisiae, GFP fusion, cherry picks, mother/daughter gates, confirmation (AID 2274); settings: S. cerevisiae CIT2-GFP strain, flow cytometry, 3 h, at 10 µM, stronger effect = higher value
[6] = measured here: daughter cell gate
[7] = measured here: mother cell gate
[8] = measured here: daughter cell gate response
[9] = measured here: mother cell gate response

## COCc1nnc(NC(=O)c2ccc(S(=O)(=O)N(C)c3ccccc3)cc2)o1
[1]
  GFP response vs DMSO: 96.8% (inactive)
[1]; [6]
  GFP response vs DMSO: 96.6%
[1]; [7]
  GFP response vs DMSO: 97.1%
[2]
  GFP response relative to DMSO: 101% (inactive)
[2]; [8]
  GFP response relative to DMSO: 99.2%
[2]; [9]
  GFP response relative to DMSO: 98.3%
[3]
  GFP response vs DMSO: 100% (inactive)
[4]
  GFP response, % of DMSO: 92.5% (inactive)
[5]
  GFP response, % of DMSO: 96.9% (inactive)
[5]; [6]
  GFP response, % of DMSO: 97.2%
[5]; [7]
  GFP response, % of DMSO: 97.3%

## CCOC(=O)c1sc(Nc2nc3c(OC)cccc3s2)nc1C
[1]
  GFP response vs DMSO: 103% (inactive)
[1]; [6]
  GFP response vs DMSO: 77.4%
[1]; [7]
  GFP response vs DMSO: 69%
[2]
  GFP response relative to DMSO: 97% (inactive)
[2]; [8]
  GFP response relative to DMSO: 94.2%
[2]; [9]
  GFP response relative to DMSO: 92%
[3]
  GFP response vs DMSO: 112% (inactive)
[4]
  GFP response, % of DMSO: 106% (inactive)
[5]
  GFP response, % of DMSO: 100% (inactive)
[5]; [6]
  GFP response, % of DMSO: 90.2%
[5]; [7]
  GFP response, % of DMSO: 90.7%

## O=C(Nc1ccccc1O)c1ccccc1O
[1]
  GFP response vs DMSO: 95.8% (inactive)
[1]; [6]
  GFP response vs DMSO: 96.4%
[1]; [7]
  GFP response vs DMSO: 94.2%
[2]
  GFP response relative to DMSO: 96.5% (inactive)
[2]; [8]
  GFP response relative to DMSO: 96%
[2]; [9]
  GFP response relative to DMSO: 95.4%
[3]
  GFP response vs DMSO: 106% (inactive)
[4]
  GFP response, % of DMSO: 103% (inactive)
[5]
  GFP response, % of DMSO: 101% (inactive)
[5]; [6]
  GFP response, % of DMSO: 103%
[5]; [7]
  GFP response, % of DMSO: 100%

## Cc1ccc(Oc2nc(-c3ccccn3)nc3ccccc23)cc1
[1]
  GFP response vs DMSO: 98.2% (inactive)
[1]; [6]
  GFP response vs DMSO: 94.7%
[1]; [7]
  GFP response vs DMSO: 97.8%
[2]
  GFP response relative to DMSO: 110% (inactive)
[2]; [8]
  GFP response relative to DMSO: 107%
[2]; [9]
  GFP response relative to DMSO: 110%
[3]
  GFP response vs DMSO: 103% (inactive)
[4]
  GFP response, % of DMSO: 92.2% (inactive)
[5]
  GFP response, % of DMSO: 91.5% (inactive)
[5]; [6]
  GFP response, % of DMSO: 92%
[5]; [7]
  GFP response, % of DMSO: 90.7%

## O=C(COC(=O)c1ccc(NS(=O)(=O)c2cccs2)cc1O)Nc1nc2ccccc2s1
[1]
  GFP response vs DMSO: 101% (inactive)
[1]; [6]
  GFP response vs DMSO: 100%
[1]; [7]
  GFP response vs DMSO: 101%
[2]
  GFP response relative to DMSO: 91.4% (inactive)
[2]; [8]
  GFP response relative to DMSO: 92.5%
[2]; [9]
  GFP response relative to DMSO: 93.1%
[3]
  GFP response vs DMSO: 102% (inactive)
[4]
  GFP response, % of DMSO: 98.5% (inactive)
[5]
  GFP response, % of DMSO: 102% (inactive)
[5]; [6]
  GFP response, % of DMSO: 98.1%
[5]; [7]
  GFP response, % of DMSO: 104%

## O=C(/C=C/c1ccccn1)c1cc(Br)ccc1O
[1]
  GFP response vs DMSO: 81.7% (inactive)
[1]; [6]
  GFP response vs DMSO: 93.3%
[1]; [7]
  GFP response vs DMSO: 72.8%
[2]
  GFP response relative to DMSO: 218% (active)
[2]; [8]
  GFP response relative to DMSO: 177%
[2]; [9]
  GFP response relative to DMSO: 210%
[3]
  GFP response vs DMSO: 109% (inactive)
[4]
  GFP response, % of DMSO: 102% (inactive)
[5]
  GFP response, % of DMSO: 86.1% (inactive)
[5]; [6]
  GFP response, % of DMSO: 94.8%
[5]; [7]
  GFP response, % of DMSO: 77.3%

## CCCc1[nH]nc2c1C(c1cccc(OC(=O)c3ccco3)c1)C(C#N)=C(N)O2 (stereo not drawn)
[1]
  GFP response vs DMSO: 98.5% (inactive)
[1]; [6]
  GFP response vs DMSO: 96.7%
[1]; [7]
  GFP response vs DMSO: 96.7%
[2]
  GFP response relative to DMSO: 97.7% (inactive)
[2]; [8]
  GFP response relative to DMSO: 96%
[2]; [9]
  GFP response relative to DMSO: 98.4%
[3]
  GFP response vs DMSO: 99.3% (inactive)
[4]
  GFP response, % of DMSO: 106% (inactive)
[5]
  GFP response, % of DMSO: 104% (inactive)
[5]; [6]
  GFP response, % of DMSO: 103%
[5]; [7]
  GFP response, % of DMSO: 104%

## Cc1ccc(NCN2C(=O)C3C4C=CC(C4)C3C2=O)cc1 (stereo not drawn)
[1]
  GFP response vs DMSO: 96.4% (inactive)
[1]; [6]
  GFP response vs DMSO: 97%
[1]; [7]
  GFP response vs DMSO: 98.1%
[2]
  GFP response relative to DMSO: 95.3% (inactive)
[2]; [8]
  GFP response relative to DMSO: 93.6%
[2]; [9]
  GFP response relative to DMSO: 96.5%
[3]
  GFP response vs DMSO: 97.5% (inactive)
[4]
  GFP response, % of DMSO: 98.4% (inactive)
[5]
  GFP response, % of DMSO: 102% (inactive)
[5]; [6]
  GFP response, % of DMSO: 102%
[5]; [7]
  GFP response, % of DMSO: 100%

## c1ccc(CSc2ccc(-c3ccccn3)nn2)cc1
[1]
  GFP response vs DMSO: 101% (inactive)
[1]; [6]
  GFP response vs DMSO: 97.1%
[1]; [7]
  GFP response vs DMSO: 91.9%
[2]
  GFP response relative to DMSO: 108% (inactive)
[2]; [8]
  GFP response relative to DMSO: 104%
[2]; [9]
  GFP response relative to DMSO: 106%
[3]
  GFP response vs DMSO: 114% (inactive)
[4]
  GFP response, % of DMSO: 96.7% (inactive)
[5]
  GFP response, % of DMSO: 97.3% (inactive)
[5]; [6]
  GFP response, % of DMSO: 97.4%
[5]; [7]
  GFP response, % of DMSO: 93.2%

## CCOC(=O)c1sc(NC(=O)c2ccco2)nc1-c1ccccc1
[1]
  GFP response vs DMSO: 97.8% (inactive)
[1]; [6]
  GFP response vs DMSO: 96.4%
[1]; [7]
  GFP response vs DMSO: 96.7%
[2]
  GFP response relative to DMSO: 96.5% (inactive)
[2]; [8]
  GFP response relative to DMSO: 94.4%
[2]; [9]
  GFP response relative to DMSO: 98.4%
[3]
  GFP response vs DMSO: 103% (inactive)
[4]
  GFP response, % of DMSO: 100% (inactive)
[5]
  GFP response, % of DMSO: 98.6% (inactive)
[5]; [6]
  GFP response, % of DMSO: 97.6%
[5]; [7]
  GFP response, % of DMSO: 99.3%

## CC(C)(C)C(=O)C(Cl)C(=O)Nc1ccccc1 (stereo not drawn)
[1]
  GFP response vs DMSO: 79.7% (inactive)
[1]; [6]
  GFP response vs DMSO: 89.6%
[1]; [7]
  GFP response vs DMSO: 72.1%
[2]
  GFP response relative to DMSO: 300% (active)
[2]; [8]
  GFP response relative to DMSO: 186%
[2]; [9]
  GFP response relative to DMSO: 271%
[3]
  GFP response vs DMSO: 145% (inactive)
[4]
  GFP response, % of DMSO: 135% (inactive)
[5]
  GFP response, % of DMSO: 126% (inactive)
[5]; [6]
  GFP response, % of DMSO: 106%
[5]; [7]
  GFP response, % of DMSO: 115%

## Cc1ccc(NC(=S)NCC23C=CC(O2)C2C(=O)N(c4ccc(C)cc4)C(=O)C23)cc1 (stereo not drawn)
[1]
  GFP response vs DMSO: 102% (inactive)
[1]; [6]
  GFP response vs DMSO: 101%
[1]; [7]
  GFP response vs DMSO: 102%
[2]
  GFP response relative to DMSO: 105% (inactive)
[2]; [8]
  GFP response relative to DMSO: 105%
[2]; [9]
  GFP response relative to DMSO: 106%
[3]
  GFP response vs DMSO: 104% (inactive)
[4]
  GFP response, % of DMSO: 98.9% (inactive)
[5]
  GFP response, % of DMSO: 100% (inactive)
[5]; [6]
  GFP response, % of DMSO: 98.1%
[5]; [7]
  GFP response, % of DMSO: 101%

## Cc1ccc(C)c(N2CCN(C(=O)c3ccccc3Br)CC2)c1
[1]
  GFP response vs DMSO: 105% (inactive)
[1]; [6]
  GFP response vs DMSO: 102%
[1]; [7]
  GFP response vs DMSO: 99.5%
[2]
  GFP response relative to DMSO: 101% (inactive)
[2]; [8]
  GFP response relative to DMSO: 101%
[2]; [9]
  GFP response relative to DMSO: 100%
[3]
  GFP response vs DMSO: 109% (inactive)
[4]
  GFP response, % of DMSO: 98.8% (inactive)
[5]
  GFP response, % of DMSO: 106% (inactive)
[5]; [6]
  GFP response, % of DMSO: 103%
[5]; [7]
  GFP response, % of DMSO: 105%
